Variants at the floor of the assay were thinned out.
B1: tRNA (parent)
chain: GUUCCGUUGGCGUAAUGGUAACGCGUCUCCCUCCUAAGGAGAAGACUGCGGGUUCGAGUCCCGUACGGAACG

Variants of: B1
Experiment: yeast fitness relative to wild type (ratio to wild type); higher = fitter; tRNA-Arg(CCU), competitive growth, 37 C, YPD
Procedure, shortened: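 Variants of the tRNA-Arg(CCU) gene, chemically synthesised with a 3% per-site mutation rate at 69 sites, were placed at the native genomic locus in Saccharomyces cerevisiae. The pooled strains were competed in YPD at 37°C for 24 hours in six parallel replicates. Gene amplicons from the start population and from each end population were read by 100-nucleotide paired-end sequencing. Darwinian fitness relative to wild type came from changes in genotype frequencies; genotypes needed ≥ 100 starting reads, and estimates < 0.5 were set to 0.5.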

| Variant | yeast fitness |
| --- | --- |
| C27G C46U G50A | 0.599 |
| U19C G23A C24A C29U C30U G63A | ≤ 0.5 |
| C11U C22A C29G C33U G56C | ≤ 0.5 |
| U35C C61A | ≤ 0.5 |
| U35C C61U | 0.968 |
| A21U C22U A37G G44A A45C C46A C55U U59G U64C | ≤ 0.5 |
| C30U C31G U35A | 0.62 |
| C4U C5G C60G | ≤ 0.5 |
| C5U G44C | 1.01 |
| A36U C49G G52C | ≤ 0.5 |
| C5G U13A A20G U35A A40G G63U | ≤ 0.5 |
| A40U G67C | 0.755 |
| C11G G18U C22U C33U A43G | ≤ 0.5 |
| C4U G10U C24U | 0.625 |
| A15U C31U G52A | 0.576 |
| C4G G44A | 0.726 |
| C11A C33U | 0.533 |
| C4G U16C C27G A40G G48A A57C C62U | 0.537 |
| G44A C60A | 0.585 |
| C5A U8C A21G A45C G56C | 0.554 |
| C4G A37C G38A G63A | ≤ 0.5 |

| Variant | yeast fitness |
| --- | --- |
| G58C A65C | 0.867 |
| U3A C30G G38C | 0.987 |
| C34A A45U | 0.698 |
| U13C U19A A21U C24A U54C U59C A69G | ≤ 0.5 |
| C30U C34U G44C | ≤ 0.5 |
| C5U C24U C29A | 0.574 |
| C22U C24G U28A A45C A57C C61U | 0.581 |
| A15G C61A | 0.589 |
| U2A C11G U54C C61G | ≤ 0.5 |
| C31A C33G A36U | 0.676 |
| G23C C24G G50A A57G | ≤ 0.5 |
| C30U C31G U53C | ≤ 0.5 |
| C5A C33G A40G | 0.521 |
| U32C C61G | 0.702 |
| U8C G25A | 0.931 |
| C5A A14G C22G C27U A37U | ≤ 0.5 |
| C49A C62G | 0.576 |
| A40G G63A | 0.819 |
| G9A A40G C66U | ≤ 0.5 |
| G9C G39C G67U | ≤ 0.5 |
| G17A C22G C27A C62G | ≤ 0.5 |

| Variant | yeast fitness |
| --- | --- |
| G10A U54A C55G | ≤ 0.5 |
| A15U C55G U64C A65C | ≤ 0.5 |
| G18C C22U C34G A43U | ≤ 0.5 |
| G6A C29A C62A | ≤ 0.5 |
| C11U A37G C49U A69C | ≤ 0.5 |
| C24G C30U | 0.553 |
| U8A G12A A14C G67U | 0.65 |
| A40U U47A G58C | 0.579 |
| A15G A69U | 1.04 |
| U7C U47G U59A C66A A70C | ≤ 0.5 |
| C29A A42U C46A G63A | ≤ 0.5 |
| A40G G52A U53A C66U | ≤ 0.5 |
| G18C G23C | 0.577 |
| U3C U13C C24U G52A | 0.576 |
| C24A C55G C60A | ≤ 0.5 |
| C24G C29G C49G | ≤ 0.5 |
| G6C G10A C27A C49U C66U | ≤ 0.5 |
| G12C C33U G50C A70U | 0.509 |
| G23C A43U G56A | 0.628 |
| A42C C49G | 0.759 |
| C49U G68C A69U | 0.569 |

| Variant | yeast fitness |
| --- | --- |
| C5A A15U U47C | ≤ 0.5 |
| C27A G50A | 0.848 |
| A21C U28A C31G | ≤ 0.5 |
| U35C A36C A40U C61G A69C A70C | ≤ 0.5 |
| C31A C55U | 0.863 |
| C31U C46U | 1.02 |
| C11U U19C G23A G25A A43U C55U | ≤ 0.5 |
| G6C U47A G51C A65G | 0.644 |
| C5G C46U C66A | 0.524 |
| U3A C61A | 0.778 |
| U16A A37G A43G | ≤ 0.5 |
| C34G A37U C62A | ≤ 0.5 |
| A21C C22G A42C U47A | ≤ 0.5 |
| G9A A14U C29G C34A G56A | ≤ 0.5 |
| U2A C24G G63C G67C A69U | ≤ 0.5 |
| C5G A37G C46G A57G | ≤ 0.5 |
| C27A A40C C46A | 0.597 |
| U7C A36C C61G C66U A69U | ≤ 0.5 |
| C5U A21G A45G | 0.638 |
| C11U A36C A65C C66U | 0.558 |
| G39C A42G G63A | ≤ 0.5 |

Reference: the RNAGym collection of RNA variant scans (doi:10.1126/science.aae0568)
